# Screening results (PubChem BioAssay)
# FN deposit inh: fibronectin deposition inhibition; hit rate 0.086% among 350,000; inhibition, % at 12.6 µM; AID 743247; AH1F fibroblasts, Alexa488-fibronectin deposition fluorescence, overnight;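 active = mean inhibition across replicates of 30% or more, regardless of how many single replicates reach that level; inconclusive = mean under 30% yet at least half of replicates reach 30%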;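 also: positive control wells lacked labelled fibronectin entirely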
#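 Assay system: AH1F fibroblasts assembling fluorescent fibronectin matrix; Amount: 10000 AH1F cells per well; Buffer or medium: DMEM, 2% serum; Probe or stimulus: Alexa488-fibronectin, 24 nM final in well; Doses: single compound dose, delivered by pin transfer; Incubation: 1 h adhesion, overnight exposure; Measured by: fluorescence 485/525 nm; Read-out: fibronectin deposition inhibition.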
# FGF22 binding: shifts melting point of recombinant human FGF22; Q9HCT0; recombinant FGF22 thermal shift, SYPRO orange fluorescence; percent of sucrose octasulfate shift, DMSO zero; activity (Tm shift, normalised), % at 9.99 µM; hit rate 1.5% among 340,000; AID 651658;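 active = mean Tm shift, scaled 0 neutral to 100 positive control, at about 1.3% or above, every replicate too, limit read from the data; inconclusive = no clear call, values can overlap the other calls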
# Target sequence (Q9HCT0 whole entry, looked up): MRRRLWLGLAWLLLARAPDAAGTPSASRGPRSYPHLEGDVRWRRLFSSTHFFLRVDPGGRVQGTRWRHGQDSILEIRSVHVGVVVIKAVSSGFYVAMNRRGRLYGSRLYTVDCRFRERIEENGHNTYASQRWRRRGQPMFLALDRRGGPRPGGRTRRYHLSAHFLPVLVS
# PAX8 inh HTS: lowers PAX8-driven luciferase in RMG-I cells; RMG-I TPO-luciferase reporter, SteadyGlo, 24 h; inhibition, % at 12.6 µM; hit rate 1.2% among 360,000;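 active = mean replicate inhibition at least 60% with every replicate also reaching 60%; inconclusive = only one of the two criteria is met; inactive = mean below 60% and not all replicates reaching 60%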;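 also: luciferase light reporting Pax8 driven TPO promoter activity; plate controls were median of neutral control wells for no effect and mitoxantrone controls for full effect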
# EWS-Fli inh: inhibitors of EWS/Fli oncoprotein transcriptional activity; hit rate 0.67% among 350,000; A673 NR0B1-luciferase reporter, viability-normalised; inhibition, % at 12.6 µM;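 active = mean inhibition of at least 50% after viability correction, with every replicate also passing that limit; inconclusive = mean reaches 50% but only one of two replicates passes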;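 also: firefly luciferase signal divided by Alamar Blue viability fluorescence both relative to DMSO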
# Env fusion inh: HIV envelope-mediated fusion inhibition; HeLa-JRFL Env/CEM21 cell fusion, luciferase; inhibition, % at 12.3 µM; hit rate 1.1% among 360,000; AID 651610;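 active = mean replicate inhibition score of at least 50 and every replicate individually at or above 50; inconclusive = only one of the two criteria met; inactive = mean below 50 and not all replicates reaching 50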;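 also: 0% = plate neutral controls and 100% = maraviroc near 300 nM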
# PGC1a acetyl inh: lowers PGC1a acetylation signal in U2OS cells; AID 651687; hit rate 0.17% among 350,000; inhibition, % at 15.6 µM; AlphaScreen anti-acetyl-lysine; with virally co-expressed GCN5 acetyltransferase;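 active = every replicate shows inhibition of at least 40%; inconclusive = mean inhibition at least 40% but some replicate below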;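 also: 0% = neutral control wells and 100% = positive control wells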
# An asterisk follows results filed as active; u = inconclusive; x = not tested or not shown; ! = not active in a repeat; [ ] = remark or other dose. This is a sample that favours compounds with a hit; in the whole collection about 3.1% have one here.
SMILES,FN deposit inh,FGF22 binding,PAX8 inh HTS,EWS-Fli inh,Env fusion inh,PGC1a acetyl inh
O=C(COc1ccccc1)Nc1ccc(NC(=O)c2ccco2)cc1,-9,44*,1,-11,-8,-46
Cc1ccc(S(=O)(=O)Nc2ccc3c(c2)C(=O)N([C@@H](C)CO)C[C@H](C)[C@@H](CN(C)C(=O)Nc2cccc4ccccc24)OCCCC[C@@H](C)O3)cc1,-2,0,81*,19,2[16.7 µM],-19
CN(C)S(=O)(=O)c1ccc(NC(=O)CCNC(=O)c2ccc([N+](=O)[O-])cc2)cc1,6,43*,28,6,-2,-11
CCc1ccc(N(C(=O)c2snc(C(N)=O)c2N)C(C(=O)NCCC(C)C)c2c[nH]c3ccccc23)cc1 (centres undefined),-2,x,19,x,118*,0
CCOc1[nH]n(-c2ccc(Cl)cc2)c(=O)c1C=NCC(=O)OC,2,0,-11,-2,-7,x
Nc1cc2sc(-c3ccc(C(=O)O)cc3)nc2cc1Cl,-5,1,-24,-17,-26,x
C[C@@H]1CN([C@@H](C)CO)C(=O)CCCn2nncc2CO[C@@H]1CN(C)C(=O)Nc1ccc(-c2cccs2)cc1,-1,0,34,-10,27,3
O=C(COc1ccc(S(=O)(=O)NC2CCCC2)cc1)NCC1CCCO1 (centres undefined),0,43*,7,16,8,4
COc1cccc(-c2ccc(C3[C@@H]4CN(C(=O)c5cnccn5)C[C@H]3N4)cc2)c1 (some centres undefined),-5,x,-21,52*!,x,1
CC1=CC(C)(C)N(C(=O)CN2C(=O)CCC2=O)c2ccccc21,-3,43*,12,-19,-3,0
CC1CCN(CC(=O)c2cccs2)CC1,x,44*,-23,-18,-17,6
Nc1c(C(=O)NCCc2ccccc2)nnn1Cc1ccc(Br)cc1F,-4,43*,-21,-13,27,x
CCCN1CNC(=S)N(c2ccccc2C)C1,-8,43*,9,6,-1,x
C[C@H](CO)N1C[C@H](C)[C@H](CN(C)C(=O)C2CCCCC2)OCCCC[C@H](C)Oc2ccc(NC(=O)Nc3ccc4c(c3)OCO4)cc2C1=O,x,0,x,9,78*[16.7 µM],10
CCCCNC(=O)C1(C)CCCCN1C(=O)c1csnn1 (centres undefined),-11,44*,-4,-1,x,x
Nc1nc(NCc2ccccc2)nc(NCCO)c1[N+](=O)[O-],7,0,-12,8,63*,-5
C[C@@H]1CN([C@@H](C)CO)C(=O)c2cc(NS(C)(=O)=O)ccc2O[C@@H](C)CCCCO[C@@H]1CN(C)C(=O)Nc1ccc(F)cc1,x,0,-8,-4,u,5
CN(C)C(=O)C[C@@H]1CC[C@H]2[C@@H](COc3ccc(NC(=O)c4cnccn4)cc3C(=O)N2C)O1,-4,0,20,-3,-4[16.7 µM],3
COc1cccc(S(=O)(=O)N(C)C[C@H]2Oc3ncc(-c4cccc(C(=O)N(C)C)c4)cc3C(=O)N([C@@H](C)CO)C[C@@H]2C)c1,-3,0,x,0,6[16.7 µM],5
COc1ccccc1-c1noc(CSc2nc(N)cc(=O)[nH]2)n1,7,43*,8,7,0,10
CC(C)=NNc1ncnc2nc[nH]c12,2,0,70*,-2,19,-7
O=C(NCc1cn(-c2ccccc2)nc1-c1ccccc1)c1cc([N+](=O)[O-])cc([N+](=O)[O-])c1,x,x,x,x,x,-7
CCOc1ccc(-n2c(-c3ccc(OC)cc3)c[n+]3c2CCCCC3)cc1,x,0,99*,36,67*,x
Cc1ccc(-c2c[n+](CC(=O)c3ccc(Br)cc3)c3n2CCCCC3)cc1,4,43,98*,48,35,13
O=C(C=Cc1ccccc1)CC(c1ccccc1)N1CCOCC1 (centres undefined),7,0,25,59*,-75,12
SMILES,FN deposit inh,FGF22 binding,PAX8 inh HTS,EWS-Fli inh,Env fusion inh,PGC1a acetyl inh
C[C@H]1CCCCO[C@@H](CN(C)Cc2ccc3c(c2)OCO3)[C@@H](C)CN([C@@H](C)CO)C(=O)c2cc(NC(=O)Nc3ccc(C(F)(F)F)cc3)ccc2O1,-3,-1,-18,-5,47[16.7 µM],8
COc1ccc(Cl)cc1S(=O)(=O)N1CCN=C1C,-2,0,4,6,34*,6
CN(C)c1ccnc2sc(C(N)=O)c(N)c12,x,x,x,x,x,48*
CC=Cc1ccc2n(c1=O)C[C@H]1[C@H](CO)[C@@H](C(=O)NCC)N(C(=O)C3CCOCC3)[C@@H]21 (mixture of isomers),x,0,x,0,x,x
CCOc1ccc(N(CC(=O)NCCSc2ccccn2)S(C)(=O)=O)cc1,x,x,x,x,x,-12
Cc1cc(-c2nnc(SCC(=O)c3ccc(F)cc3)o2)no1,-8,44*,17,18,-1,-21
C[C@H]1CN([C@@H](C)CO)C(=O)c2cc(NC(=O)CCCCCC(=O)Nc3ccccc3N)ccc2O[C@@H]1CN(C)S(=O)(=O)c1cn(C)cn1,x,0,12,-7,x,5
Cc1cccc(NS(=O)(=O)c2ccc(-c3cnc(C4CC4)o3)cc2)c1C,-4,0,75*,x,-53,-26
C[C@@H]1CCCCO[C@H](CN(C)S(=O)(=O)c2ccccc2)[C@@H](C)CN([C@H](C)CO)C(=O)c2cc(NC(=O)CCC(F)(F)F)ccc2O1,x,3.9*,-6,-16,1[16.7 µM],-8
CCCNC(=O)N(C)C[C@H]1Oc2cc(-c3ccc(C)cc3)ccc2S(=O)(=O)N([C@H](C)CO)C[C@H]1C,-13,0,x,5,-37[16.7 µM],-5
CCCC#Cc1cnc2c(c1)C(=O)N([C@H](C)CO)C[C@H](C)[C@@H](CN(C)C(=O)NC1CCCC1)O2,0,0,-4,11,4[16.7 µM],-8
CN(C)S(=O)(=O)c1ccc(N=Cc2c(C(F)(F)F)[nH][nH]c2=O)cc1,0,44*,-15,-11,-13,x
COc1ccc(S(=O)(=O)Nc2ccc3c(c2)C(=O)N([C@@H](C)CO)C[C@@H](C)[C@@H](CN(C)S(=O)(=O)c2ccc(C)cc2)OCCCC[C@@H](C)O3)cc1,-4,0,67*,-11,-18[16.7 µM],-8
Cc1cc(C)nc(Sc2ccc([N+](=O)[O-])cc2[N+](=O)[O-])n1,1,x,94*,x,-1,x
O=C1C2C3C=CC(CC3)C2C(=O)N1c1ccc(Br)cc1 (centres undefined),-9,0,-7,-5,24,7
Cc1ccc(C2=NC(=O)/C(=C/c3cc(O)c(O)c(Br)c3)S2)cc1,-2,43*,32,24,2,9
